Experimental data taken from ChEMBL document CHEMBL1132156, “Synthesis and structure-activity relationships of potential anticancer agents: alkylcarbamates of 3-(9-acridinylamino)-5-hydroxymethylaniline” (J Med Chem, 1999).

Assays:
HL-60 = test: In vitro inhibition of human leukemic HL-60 cell growth in culture; type: functional, cell-based
Summary of the method: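 HL-60 cells were seeded at 5×10^4 cells/mL in RPMI 1640 with 10% heat-inactivated FBS, penicillin and streptomycin, at 37 °C in 5% CO2. Cells were exposed for 72 h to six or seven drug concentrations, run in duplicate. Viability was read by XTT-tetrazolium microculture absorbance, and IC50 was derived from median-effect plot analysis.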

Mus musculus [1] = test: […] anticancer activity against B6D2F-1 mice bearing P388 leukemia measured by the Average survival time(day+/-SD) at an intravenous dose of 4(mg/kg).; type: functional
Summary of the method: (§1)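 Male B6D2F1 mice, 8 weeks old, 20–25 g. P388/0 ascites cells (0.2 mL, ascites:saline 1.10) were implanted iv on day 0, and the tumor grew in the liver. Drug was given iv by tail vein on days 1, 3, 5, 7 and 9 (Q2Dx5), with 4–5 mice per group. Survival time was scored as 8 a.m. (0.0), 1 p.m. (0.25) or 5 p.m. (0.5) deaths. %ILS was averaged against untreated controls, and toxic deaths were counted.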

Mus musculus [2] = test: […] anticancer activity against B6D2F-1 mice bearing P388 leukemia measured by the average survival time(day+/-SD) at an intravenous dose of 3(mg/kg)..; type: functional; summary of the method: as §1
Mus musculus [3] = test: […] anticancer activity against B6D2F-1 mice bearing P388 leukemia measured by the average weight change(g) after day 7 at an intravenous dose of 3(mg/kg).; type: functional
Summary of the method: (§2)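 Male B6D2F1 mice (8 weeks old, 20–25 g) were implanted iv on day 0 with P388/0 ascites cells (0.2 mL; ascites:saline = 1.10). Tumor grew in the liver. Drug was given iv via the tail vein, Q2Dx5, on days 1, 3, 5, 7 and 9. Body weight was recorded on days 1, 7, 9 and 11 and reported as the average change (g).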

Mus musculus [4] = test: […] anticancer activity against B6D2F-1 mice bearing P388 leukemia measured by the average weight change(g) after day 7 at an intravenous dose of 4(mg/kg).; type: functional; summary of the method: as §2
Mus musculus [5] = test: […] anticancer activity against B6D2F-1 mice bearing P388 leukemia measured by the average weight change(g) after day 9 at an intravenous dose of 4(mg/kg).; type: functional; summary of the method: as §2
Mus musculus [6] = test: […] anticancer activity against B6D2F-1 mice bearing P388 leukemia measured by the average weight change(g) after day 11 at an intravenous dose of 4(mg/kg).; type: functional
Summary of the method: (§3)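 Male B6D2F1 mice (8 weeks old, 20–25 g) were implanted iv on day 0 with P388/0 ascites cells (0.2 mL; ascites:saline 1.10), which grew in the liver. Drug was given iv via the tail vein, Q2Dx5, on days 1, 3, 5, 7 and 9. Groups had 4–5 mice. Day 1 value is mean body weight; later days are weight change.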

Mus musculus [7] = test: […] anticancer activity against B6D2F-1 mice bearing P388 leukemia measured by the average weight change(g) after day 11 at an intravenous dose of 3(mg/kg).; type: functional; summary of the method: as §3
Mus musculus [8] = test: […] anticancer activity against B6D2F-1 mice bearing P388 leukemia measured by the increase in lifespan(%) at an intravenous dose of 3(mg/kg)..; type: functional; summary of the method: as §1
Mus musculus [9] = test: […] anticancer activity against B6D2F-1 mice bearing P388 leukemia measured by the increase in lifespan(%) at an intravenous dose of 4(mg/kg).; type: functional; summary of the method: as §1
Mus musculus [10] = test: […] anticancer activity against 5 B6D2F-1 mice bearing P388 leukemia measured by the toxicity death at an intravenous dose of 3(mg/kg)..; type: organism-based; conditions: in vivo; summary of the method: as §1
Mus musculus [11] = test: […] anticancer activity against 5 B6D2F-1 mice bearing P388 leukemia measured by the toxicity death at an intravenous dose of 4(mg/kg).; type: organism-based; conditions: in vivo; summary of the method: as §1
Mus musculus [12] = test: […] anticancer activity against B6D2F-1 mice bearing P388 leukemia measured by the average body weight(g) after day 1 at an intravenous dose of 3(mg/kg).
Mus musculus [13] = test: […] anticancer activity against B6D2F-1 mice bearing P388 leukemia measured by the average body weight(g) after day 1 at an intravenous dose of 4(mg/kg).

| IC50 (HL-60) [µM] | Structure (SMILES) | also measured |
| --- | --- | --- |
| 0.093 | CNC(=O)c1cccc2c(Nc3cc(N)cc(CO)c3)c3cccc(C)c3nc12 |  |
| 0.038 | COc1cccc2c(Nc3cc(N)cc(CO)c3)c3cccc(C(=O)NCCN(C)C)c3nc12 |  |
| 0.011 | COc1cccc2c(Nc3cc(N)cc(CO)c3)c3ccccc3nc12 |  |
| 0.032 | CCOC(=O)Nc1cc(CO)cc(Nc2c3cccc(OC)c3nc3c(C(=O)NC)cccc23)c1 |  |
| 0.088 | CCOC(=O)Nc1cc(CO)cc(Nc2c3ccccc3nc3c(C(=O)NC)cccc23)c1 |  |
| 0.067 | CCOC(=O)Nc1cc(CO)cc(Nc2c3ccccc3nc3c(Cl)cccc23)c1 |  |
| 0.13 | CN(C)CCNC(=O)c1cccc2c(Nc3cc(N)cc(CO)c3)c3ccccc3nc12 |  |
| 0.0097 | CCOC(=O)Nc1cc(CO)cc(Nc2c3cccc(OC)c3nc3c(C(=O)NCCN(C)C)cccc23)c1 |  |
| 0.161 | O=C(Nc1cc(CO)cc(Nc2c3ccccc3nc3ccccc23)c1)Oc1ccccc1 |  |
| 3.8 | CCOC(=O)Nc1cc(CO)cc(Nc2c3ccccc3nc3c([N+](=O)[O-])cccc23)c1 |  |
| 0.0076 | Cc1cccc2c(Nc3cc(N)cc(CO)c3)c3ccccc3nc12 |  |
| 0.008 | CCCOC(=O)Nc1cc(CO)cc(Nc2c3ccccc3nc3ccccc23)c1 |  |
| 0.0047 | CCOC(=O)Nc1cc(CO)cc(Nc2c3ccccc3nc3c(C)cccc23)c1 |  |
| 0.011 | CCOC(=O)Nc1cc(CO)cc(Nc2c3cccc(C)c3nc3c(C(=O)NC)cccc23)c1 |  |
|  | COc1cccc2c1C(=O)c1c(O)c3c(c(O)c1C2=O)C[C@@](O)(C(=O)CO)C[C@@H]3O[C@H]1C[C@H](N)[C@H](O)[C@H](C)O1 [DOXORUBICIN] | Average survival (Mus musculus [1]): 27.4 days; Average survival (Mus musculus [2]): 14.2 days; Average weight change (Mus musculus [3]): -0.4 g; Average weight change (Mus musculus [4]): -1.4 g; Average weight change (Mus musculus [5]): -1.6 g; Average weight change (Mus musculus [6]): -3.2 g; Average weight change (Mus musculus [7]): -3.6 g; Increase in life-span (Mus musculus [8]): 122%; Increase in life-span (Mus musculus [9]): 328%; Toxicity related death (Mus musculus [10]): 0; Toxicity related death (Mus musculus [11]): 0; Body weight (Mus musculus [12]): 23 g; Body weight (Mus musculus [13]): 23.6 g |
